Measurements taken from ChEMBL document CHEMBL2150940, “Mechanism-based design, synthesis and biological studies of N⁵-substituted tetrahydrofolate analogs as inhibitors of cobalamin-dependent methionine synthase and potential anticancer agents” (Eur J Med Chem, 2012).

How the values were obtained:
Dihydrofolate reductase = molecular target: T1, Dihydrofolate reductase (Homo sapiens, UniProt P00374); test: Inhibition of human recombinant DHFR using dihydrofolate as substrate by spectrophotometric analysis
T1 sequence (P00374 whole entry): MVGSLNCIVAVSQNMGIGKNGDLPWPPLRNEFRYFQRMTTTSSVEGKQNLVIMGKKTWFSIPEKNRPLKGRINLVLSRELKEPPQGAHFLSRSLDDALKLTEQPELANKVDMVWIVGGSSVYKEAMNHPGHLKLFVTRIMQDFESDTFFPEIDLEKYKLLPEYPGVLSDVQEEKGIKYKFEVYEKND
Outline: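 Recombinant human DHFR was followed spectrophotometrically in 0.1 mM dihydrofolate, 0.3 mM NADPH and 100 mM KCl, pH 7.5, at 32 °C.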

Methionine synthase = Methionine synthase (Homo sapiens, UniProt Q99707); test: Inhibition of methionine synthase in human HL60 cells using L-homocysteine as substrate incubated for 3 hrs prior to substrate addition measured after 10 mins spectrophotometric analysis; assay type: cell-based, HL-60
Outline: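 HL60 cells (1 × 10⁶/well) were serum-starved, then exposed 3 h to varied compound concentrations, lysed in HEPES pH 7.5 buffer and cleared at 4 °C. Lysate was mixed with potassium phosphate pH 7.2, DTT, 5-methyltetrahydrofolate, SAM and hydroxocobalamin (stock levels given) and preincubated 5 min at 37 °C. L-homocysteine started a 10 min 37 °C reaction. HCl/formic acid stop at 80 °C 10 min; A350 read.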

BGC-823 = test: Antiproliferative activity against human BGC823 cells after 48 hrs; assay type: functional, cell-based; conditions: BGC-823, 48 h
Outline: (§1)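 Cells kept in RPMI-1640 with 10% fetal bovine serum, penicillin (100 units mL⁻¹) and streptomycin at 37 °C in humidified 5% CO₂. Exponentially growing cells were exposed to a range of compound concentrations for 48 h. Growth inhibition was read by MTT and SRB assays. Values are means of three independent experiments.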

Bel-7402 = test: Antiproliferative activity against human Bel7402 cells after 48 hrs; assay type: functional, cell-based; conditions: Bel-7402, 48 h; outline: as §1
KB = test: Antiproliferative activity against human KB cells after 48 hrs; assay type: functional, cell-based; outline: as §1
HeLa = test: Antiproliferative activity against human HeLa cells after 48 hrs; assay type: functional, cell-based; outline: as §1
SK-OV-3 [1] = test: Antiproliferative activity against human SKOV3 cells after 48 hrs; assay type: functional, cell-based; conditions: SK-OV-3, 48 h; outline: as §1
SK-OV-3 [2] = test: Ratio of MTX IC50 to compound IC50 for human SKOV3 cells; assay type: functional

Chain of Methionine synthase (Q99707 whole entry): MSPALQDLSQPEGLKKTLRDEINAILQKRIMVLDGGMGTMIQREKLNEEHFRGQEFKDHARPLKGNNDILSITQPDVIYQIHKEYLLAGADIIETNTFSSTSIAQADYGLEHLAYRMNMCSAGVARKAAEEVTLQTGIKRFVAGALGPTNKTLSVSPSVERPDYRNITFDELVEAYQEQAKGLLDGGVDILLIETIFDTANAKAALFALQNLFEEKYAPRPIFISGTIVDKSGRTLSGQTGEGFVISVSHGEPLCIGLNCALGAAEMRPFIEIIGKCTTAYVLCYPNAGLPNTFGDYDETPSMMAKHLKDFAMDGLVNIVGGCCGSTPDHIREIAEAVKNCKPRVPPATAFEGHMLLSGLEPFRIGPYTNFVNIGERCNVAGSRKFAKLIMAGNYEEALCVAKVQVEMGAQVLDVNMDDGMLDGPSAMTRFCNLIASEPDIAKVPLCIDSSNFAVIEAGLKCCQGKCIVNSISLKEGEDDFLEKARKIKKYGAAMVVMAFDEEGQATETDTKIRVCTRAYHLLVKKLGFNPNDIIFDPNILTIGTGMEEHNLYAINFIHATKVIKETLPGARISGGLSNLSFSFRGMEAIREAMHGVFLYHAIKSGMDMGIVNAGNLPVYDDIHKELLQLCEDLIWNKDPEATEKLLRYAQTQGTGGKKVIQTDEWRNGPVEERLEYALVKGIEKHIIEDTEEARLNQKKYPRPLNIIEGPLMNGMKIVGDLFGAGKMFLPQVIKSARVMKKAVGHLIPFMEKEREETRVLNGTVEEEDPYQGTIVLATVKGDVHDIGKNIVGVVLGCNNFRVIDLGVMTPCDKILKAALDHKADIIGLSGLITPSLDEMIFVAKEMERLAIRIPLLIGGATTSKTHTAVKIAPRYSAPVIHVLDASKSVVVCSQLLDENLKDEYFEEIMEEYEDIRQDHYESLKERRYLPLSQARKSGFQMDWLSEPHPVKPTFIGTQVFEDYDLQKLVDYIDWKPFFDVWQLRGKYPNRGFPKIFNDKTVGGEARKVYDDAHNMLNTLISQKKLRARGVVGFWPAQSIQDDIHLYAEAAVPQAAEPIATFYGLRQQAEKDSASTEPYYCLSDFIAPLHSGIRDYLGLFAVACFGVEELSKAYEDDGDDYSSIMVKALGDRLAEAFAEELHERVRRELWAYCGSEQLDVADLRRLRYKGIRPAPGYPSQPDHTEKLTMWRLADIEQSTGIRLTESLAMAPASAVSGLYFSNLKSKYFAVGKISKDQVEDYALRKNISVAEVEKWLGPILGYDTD

Row | SMILES | IC50 (Dihydrofolate reductase) [nM] | IC50 (Methionine synthase) [µM] | IC50 (BGC-823) [nM] | IC50 (Bel-7402) [µM] | IC50 (KB) [µM] | IC50 (HeLa) [nM] | IC50 (SK-OV-3 [1]) [nM] | Ratio IC50 (SK-OV-3 [2])
1 | Nc1nc(N)c2nc(CNc3ccc(C(=O)N[C@@H](CCC(=O)O)C(=O)O)cc3)ccc2n1 | 18 | > 100 | 10 | 18.3 | 2.7 | 3 | 10 | 
2 | Nc1nc(N)c2c(n1)CCC(CNc1ccc(C(=O)N[C@@H](CCC(=O)O)C(=O)O)cc1Br)N2CC(Br)CBr (some centres undefined) |  | 1.43 |  |  | > 100 |  | 42 | 1.4
3 | Cc1ccc(S(=O)(=O)N2c3c(N)nc(N)nc3CCC2CN(C)c2ccc(C(=O)N[C@@H](CCC(=O)O)C(=O)O)cc2)cc1 (some centres undefined) | 1070 | 55 | 289 | 0.325 | 0.336 | 434 | 450 | 
4 | C=CCN1c2c(N)nc(N)nc2CCC1CNc1ccc(C(=O)N[C@@H](CCC(=O)O)C(=O)O)cc1 (some centres undefined) |  | 27.8 |  |  | > 100 |  | 870 | 
5 | Nc1nc(N)c2c(n1)CCC1CN(c3ccc(C(=O)N[C@@H](CCC(=O)O)C(=O)O)cc3)CN21 (some centres undefined) | 800 | 66.4 | 180 | 64.7 | > 100 | 130 | 37400 | 
6 | CN(Cc1cnc2nc(N)nc(N)c2n1)c1ccc(C(=O)N[C@@H](CCC(=O)O)C(=O)O)cc1 [METHOTREXATE] |  |  |  |  | 20.9 |  | 60 | 
7 | CN(CC1CCc2nc(N)nc(N)c2N1C=O)c1ccc(C(=O)N[C@@H](CCC(=O)O)C(=O)O)cc1 (some centres undefined) | 32 | 8.11 | 6900 | 65.2 | > 130 | 6000 | > 100000 | 
8 | CN(CC1CCc2nc(N)nc(N)c2N1)c1ccc(C(=O)N[C@@H](CCC(=O)O)C(=O)O)cc1 (mixture of isomers) | 33 | > 100 |  |  |  |  |  | 
9 | CC(=O)N(CC1CCc2nc(N)nc(N)c2N1C=O)c1ccc(C(=O)N[C@@H](CCC(=O)O)C(=O)O)cc1 (some centres undefined) | > 100000 | 1.73 | 27000 | 12.3 | 20 | 41600 | 34600 | 
10 | C=CCN1c2c(N)nc(N)nc2CCC1CN(C)c1ccc(C(=O)N[C@@H](CCC(=O)O)C(=O)O)cc1 (some centres undefined) | 420 | > 100 | 2090 | 61.5 | > 100 | 227 | 573 | 
11 | Nc1nc(N)c2c(n1)CCC(CNc1ccc(C(=O)N[C@@H](CCC(=O)O)C(=O)O)cc1)N2 (mixture of isomers) |  | 87.9 |  |  | > 100 |  | 240 | 
12 | C=CCN(CC1CCc2nc(N)nc(N)c2N1CC=C)c1ccc(C(=O)N[C@@H](CCC(=O)O)C(=O)O)cc1 (some centres undefined) |  | 15.9 |  |  | 6.72 |  | 50200 | 
13 | C=CCN1c2c(N)nc(N)nc2CCC1CNc1ccc(C(=O)N[C@@H](CCC(=O)O)C(=O)O)cc1Br (some centres undefined) |  | 21 |  |  | > 100 |  | > 100000 | 
14 | CC(=O)N(CC1CCc2nc(N)nc(N)c2N1)c1ccc(C(=O)N[C@@H](CCC(=O)O)C(=O)O)cc1 (mixture of isomers) | 33 | > 100 | > 100000 | > 100 | 31.1 | > 100000 | > 100000 | 
